Reference: ChEMBL document CHEMBL4038302, “Fibroblast Activation Protein α Activated Tripeptide Bufadienolide Antitumor Prodrug with Reduced Cardiotoxicity” (J Med Chem, 2017)
Calls of active or inactive are those of the source. The rule behind the calls is not given here.

Assays:
Prolyl endopeptidase FAP [1] = target: T1, Prolyl endopeptidase FAP (Homo sapiens, UniProt Q12884); assay: (§1) Prodrug activation assessed as Vmax for recombinant human FAP-alpha mediated (S)-((3S,5R,8R,9S,10S,11S,13R,14S,17R)-11,14-dihydroxy-10,13-dimethyl-12-oxo-17-(2-oxo-2H-pyran-5-yl)hexadecahydro-1H-cyclopenta[a]phenanthren-3-yl) 2-amino-4-methylpentanoate formation after 90 mins by UPLC-MS/MS analysis; details: 1.5 h
T1 sequence (Q12884 whole entry): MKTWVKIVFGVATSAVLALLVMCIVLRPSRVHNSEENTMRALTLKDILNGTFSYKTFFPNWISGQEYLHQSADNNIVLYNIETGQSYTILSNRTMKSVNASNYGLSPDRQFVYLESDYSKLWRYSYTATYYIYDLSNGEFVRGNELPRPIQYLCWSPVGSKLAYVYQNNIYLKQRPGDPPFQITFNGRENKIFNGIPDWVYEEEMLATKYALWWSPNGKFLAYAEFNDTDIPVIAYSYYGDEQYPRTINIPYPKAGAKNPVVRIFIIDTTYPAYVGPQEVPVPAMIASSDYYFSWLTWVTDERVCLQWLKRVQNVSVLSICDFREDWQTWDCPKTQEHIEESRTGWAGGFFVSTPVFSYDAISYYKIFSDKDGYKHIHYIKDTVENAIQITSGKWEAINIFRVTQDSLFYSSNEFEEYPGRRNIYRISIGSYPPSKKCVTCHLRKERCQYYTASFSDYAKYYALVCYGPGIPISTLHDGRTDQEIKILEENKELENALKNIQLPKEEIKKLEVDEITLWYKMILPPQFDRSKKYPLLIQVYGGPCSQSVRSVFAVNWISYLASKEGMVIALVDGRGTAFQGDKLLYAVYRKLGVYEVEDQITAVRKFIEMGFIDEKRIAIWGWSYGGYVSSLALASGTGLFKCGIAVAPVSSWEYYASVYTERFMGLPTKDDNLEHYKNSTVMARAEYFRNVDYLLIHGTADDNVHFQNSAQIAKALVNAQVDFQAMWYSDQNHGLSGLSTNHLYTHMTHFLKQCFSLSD
How it was run: (§2)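 Prodrug at 0.625–40 μmol/L incubated with rhFAPα at 0.45 μg/mL and internal standard in 0.2 mL PBS, pH 7.4, at 37 °C for 90 min. Quenched with MeCN and spun at 18 000g for 15 min; product measured by UPLC-MS/MS. S50 and Vmax fitted with an allosteric sigmoidal model; CLint = Vmax/S50. Three independent experiments.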

Prolyl endopeptidase FAP [2] = target: T1, Prolyl endopeptidase FAP; assay: as §1, with “as” for “as Vmax for”, “formation by measuring concentration of test compound gives half-maximal activity” for “formation”; details: 1.5 h; how it was run: as §2
Prolyl endopeptidase FAP [3] = target: T1, Prolyl endopeptidase FAP; assay: as §1, with “as” for “as Vmax for”, “formation by measuring intrinsic clearance” for “formation”; details: 1.5 h; how it was run: as §2
Prolyl endopeptidase FAP [4] = target: T1, Prolyl endopeptidase FAP; assay: as §1, with “as” for “as Vmax for”, “2-aminopropanoate” for “2-amino-4-methylpentanoate”, “formation […]” for “formation”; details: 1.5 h; how it was run: as §2
Prolyl endopeptidase FAP [5] = target: T1, Prolyl endopeptidase FAP; assay: Prodrug activation assessed as recombinant human FAP-alpha mediated (3S,5R,8R,9S,10S,11S,13R,14S,17R)-11,14-dihydroxy-10,13-dimethyl-12-oxo-17-(2-oxo-2H-pyran-5-yl)hexadecahydro-1H-cyclopenta[a]phenanthren-3-yl 4-aminobenzoate formation at 40 umol/L after 6 hrs by UPLC-MS/MS analysis; details: 40 µM
How it was run: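 Prodrug at 40 μmol/L incubated with rhFAPα at 0.45 μg/mL in 0.2 mL buffer at 37 °C for 6 h, with bufalin at 2 μmol/L as internal standard. Stopped with acetonitrile and spun at 18 000g for 15 min. Released active form measured by UPLC-MS/MS via peak-area ratio against a standard curve of 0.625–40 μmol/L.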

[6] = Cytotoxicity in BMSC (unknown origin) assessed as cell viability at 1000 nmol/L after 72 hrs by MTT assay; type: cell-based; details: unidentified, 1 µM
MDA-MB-435 = assay: Antiproliferative activity against wild type human MDA-MB-435 cells expressing FAP-alpha incubated for 48 hrs by MTT assay; type: functional, cell-based; details: MDA-MB-435, 48 h
How it was run: (§3)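 Cells grown in DMEM with 10% FBS and 1% penicillin-streptomycin at 37 °C, 5% CO2; 10% heat-inactivated FBS used during cytotoxicity testing to exclude serum FAP activity. Viability read by MTT; IC50 as mean ± SEM of at least three independent experiments. Transfected lines were made from MDA-MB-231 with human FAPα plasmid or empty pCMV6-Entry vector and checked by Western blot at 48 h.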

MCF7 = assay: Antiproliferative activity against FAP-alpha deficient human MCF7 cells incubated for 48 hrs by MTT assay; type: functional, cell-based; details: MCF7, 48 h; how it was run: as §3
MDA-MB-231 [7] = assay: Antiproliferative activity against FAP-alpha deficient human MDA-MB-231 cells incubated for 48 hrs by MTT assay; type: functional, cell-based; details: MDA-MB-231, 48 h; how it was run: as §3
MDA-MB-231 [8] = assay: Antiproliferative activity against human MDA-MB-231 cells assessed as decrease in cell viability at 62.5 to 500 nmol/L after 72 hrs by MTT assay; type: functional, cell-based
MDA-MB-231 [9] = assay: Antitumor activity against human MDA-MB-231 cells xenografted in BALB/C nude mouse at 4 umol/kg, iv administered starting on day 5 measured after day 22 by Ki67 staining-based assay relative to control; type: functional
How it was run: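 Female BALB/C nude mice, MDA-MB-231 cells (1 × 10^7) injected subcutaneously in Matrigel–PBS 1:1. Daily iv dosing in 5% HS15 vehicle from day 5. Tumours fixed and paraffin-embedded, 5 μm sections, anti-Ki67 IHC, read blind by a pathologist. Proliferative index by image analysis, n = 6. Compared with 5% HS15 control by one-way ANOVA and Tukey's test.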

MDA-MB-231 [10] = assay: Antitumor activity against human MDA-MB-231 cells xenografted in BALB/C nude mouse assessed as tumor regression at 4 umol/kg, iv administered starting on day 5 measured after day 22 by Ki67 staining-based assay; type: functional, organism-based
Mus musculus [11] = assay: Cardiotoxicity in BALB/C nude mouse xenografted with human MDA-MB-231 cells assessed as increase in interventricular septal systole dimension at 4 umol/kg, iv administered starting on day 5 measured after day 22 by echocardiography; type: toxicity, organism-based; details: in vivo
How it was run: (§4)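 MDA-MB-231 xenograft mice dosed iv daily in 5% HS15 from day 5, 22 days of treatment. Transthoracic echocardiography with a 21 MHz transducer under 1.5% isoflurane, supine position. M-mode images from parasternal short-axis view at papillary muscle level, used to derive LVIDd, LVIDs, IVSd and IVSs. n = 6, mean ± SEM, one-way ANOVA with Tukey's test.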

Mus musculus [12] = assay: Cardiotoxicity in BALB/C nude mouse xenografted with human MDA-MB-231 cells assessed as increase in interventricular septal diastole dimension at 4 umol/kg, iv administered starting on day 5 measured after day 22 by echocardiography; type: toxicity, organism-based; details: in vivo; how it was run: as §4
Mus musculus [13] = assay: Cardiotoxicity in BALB/C nude mouse xenografted with human MDA-MB-231 cells assessed as decrease in left ventricular internal systole dimension at 4 umol/kg, iv administered starting on day 5 measured after day 22 by echocardiography; type: toxicity, organism-based; details: in vivo; how it was run: as §4
Mus musculus [14] = assay: Cardiotoxicity in BALB/C nude mouse xenografted with human MDA-MB-231 cells assessed as decrease in left ventricular internal diastole dimension at 4 umol/kg, iv administered starting on day 5 measured after day 22 by echocardiography; type: toxicity, organism-based; details: in vivo; how it was run: as §4
Mus musculus [15] = assay: Cardiotoxicity in BALB/C nude mouse xenografted with human MDA-MB-231 cells assessed as cytoplasmic vacuolization at 4 umol/kg, iv administered starting on day 5 measured after day 22 by hematoxylin-eosin staining-based assay; type: toxicity, organism-based; details: in vivo
How it was run: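 Xenograft mice (MDA-MB-231, female BALB/C nude) dosed iv daily in 5% HS15 from day 5. Heart fixed 24 h, paraffin-embedded, cut into 5 μm sections and stained with H&E. Vacuolization scored by a pathologist blind to treatment.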

Mus musculus [16] = assay: Cardiotoxicity in BALB/C nude mouse xenografted with human MDA-MB-231 cells assessed as increase in LDH level at 4 umol/kg, iv administered starting on day 5 measured after day 22; type: toxicity, organism-based; details: in vivo
How it was run: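 Xenograft-bearing mice dosed iv daily in 5% HS15. Blood taken by cardiac puncture before sacrifice and spun at 3000 rpm for 20 min at 4 °C to give serum. D-LDH activity measured by colorimetric kit. n = 6, one-way ANOVA with Tukey's test against HS15 control.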

[17] = Acute toxicity in iv dosed Kunming mouse measured less than 4 hrs post dose; type: organism-based; details: in vivo
How it was run: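 Kunming mice (22.0−28.0 g), half male and half female, 10 groups of n = 10. Single iv dose on day 1 across five levels per compound (prodrug 29.98–50.00 μmol/kg; arenobufagin 4.50–8.00 μmol/kg). Watched continuously for 8 h for abnormal behaviour and deaths, then intermittently for 2 weeks, and sacrificed day 14. LD50 by Bliss method.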

Mus musculus [18] = assay: Acute toxicity in Kunming mouse assessed as mortality at 4 umol/kg, iv after 8 hrs post dose; type: organism-based; details: in vivo

CC(C)C[C@H](NC(=O)[C@@H]1CCCN1C(=O)CNC(=O)OCc1ccccc1)C(=O)O[C@H]1CC[C@@]2(C)[C@H](CC[C@@H]3[C@@H]2[C@H](O)C(=O)[C@]2(C)[C@@H](c4ccc(=O)oc4)CC[C@]32O)C1
Vmax (Prolyl endopeptidase FAP [1]): 0.042 µmol/min/mg | S50 (Prolyl endopeptidase FAP [2]): 11.92 µmol/L | CL (Prolyl endopeptidase FAP [3]): 3520 µL/min/mg

C[C@H](NC(=O)[C@@H]1CCCN1C(=O)CNC(=O)OCc1ccccc1)C(=O)O[C@H]1CC[C@@]2(C)[C@H](CC[C@@H]3[C@@H]2[C@H](O)C(=O)[C@]2(C)[C@@H](c4ccc(=O)oc4)CC[C@]32O)C1
CL (Prolyl endopeptidase FAP [4]): 23240 µL/min/mg

C[C@]12CC[C@H](OC(=O)c3ccc(NC(=O)[C@@H]4CCCN4C(=O)CNC(=O)OCc4ccccc4)cc3)C[C@H]1CC[C@@H]1[C@@H]2[C@H](O)C(=O)[C@]2(C)[C@@H](c3ccc(=O)oc3)CC[C@]12O
Drug metabolism (Prolyl endopeptidase FAP [5]): Metabolite_Notdetected

C[C@]12CC[C@H](O)C[C@H]1CC[C@@H]1[C@@H]2[C@H](O)C(=O)[C@]2(C)[C@@H](c3ccc(=O)oc3)CC[C@]12O
Activity [6]: Non-Toxic | IC50 (MDA-MB-435): 22.4 nM | IC50 (MCF7): 8.88 nM | IC50 (MDA-MB-231 [7]): 15.7 nM | Activity (MDA-MB-231 [8]): Active | Activity (MDA-MB-231 [9]): 45 - 50% | Activity (MDA-MB-231 [10]): Active | Activity (Mus musculus [11]): Toxic | Activity (Mus musculus [12]): Toxic | Activity (Mus musculus [13]): Toxic | Activity (Mus musculus [14]): Toxic | Activity (Mus musculus [15]): Toxic | Activity (Mus musculus [16]): Toxic | LD50 at 4 h [17]: 6.82 µmol/kg | Activity (Mus musculus [18]): Non-Toxic
